Results from ChEMBL document CHEMBL4382225, “Dimeric cinnamoylamide analogues for regulation of tyrosinase activity in melanoma cells: A role of diamide-link chain length” (Bioorg Med Chem, 2018).
Calls of active or inactive are those of the source. The calls are words filed in the database; no cut-off is given here.

Assays:
[1] = target: T1, Tyrosinase (Agaricus bisporus, UniProt O42713); test: Inhibition of mushroom tyrosinase
T1 sequence (O42713 whole entry): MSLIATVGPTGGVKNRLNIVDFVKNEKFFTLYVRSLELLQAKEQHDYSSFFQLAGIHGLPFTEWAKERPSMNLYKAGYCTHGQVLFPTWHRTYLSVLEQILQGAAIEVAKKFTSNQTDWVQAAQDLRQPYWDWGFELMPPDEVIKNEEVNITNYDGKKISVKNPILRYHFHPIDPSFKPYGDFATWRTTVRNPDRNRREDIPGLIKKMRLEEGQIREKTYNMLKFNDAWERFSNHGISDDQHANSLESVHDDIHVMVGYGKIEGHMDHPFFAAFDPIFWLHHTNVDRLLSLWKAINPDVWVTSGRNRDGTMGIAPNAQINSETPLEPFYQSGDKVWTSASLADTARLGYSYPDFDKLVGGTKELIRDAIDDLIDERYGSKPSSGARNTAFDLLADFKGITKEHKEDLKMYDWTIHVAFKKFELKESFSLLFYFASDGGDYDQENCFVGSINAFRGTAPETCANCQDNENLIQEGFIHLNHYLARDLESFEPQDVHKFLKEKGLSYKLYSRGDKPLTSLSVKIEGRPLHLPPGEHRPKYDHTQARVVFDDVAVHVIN

[2] = system: B16-F1; test: Cytotoxicity against mouse B16-F1 cells at 100 to 200 uM after 72 hrs by MTT assay; type: cell-based; settings: b16-f1, 72 h
Method in brief: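 B16F1 cells grown in DMEM with 10% FBS and 1% penicillin/streptomycin at 37 °C, 5% CO₂. Seeded 1 × 10⁴ cells/well, treated at 100, 150 and 200 μM for 72 h. Medium removed, MTT added for 1 h, formazan dissolved in DMSO, absorbance at 570 nm. Mean SD of three independent experiments vs untreated cells.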

[3] = target: T2, Tyrosinase (Mus musculus, UniProt P11344); test: Inhibition of tyrosinase in mouse B16-F1 cells; type: cell-based
T2 sequence (P11344 whole entry): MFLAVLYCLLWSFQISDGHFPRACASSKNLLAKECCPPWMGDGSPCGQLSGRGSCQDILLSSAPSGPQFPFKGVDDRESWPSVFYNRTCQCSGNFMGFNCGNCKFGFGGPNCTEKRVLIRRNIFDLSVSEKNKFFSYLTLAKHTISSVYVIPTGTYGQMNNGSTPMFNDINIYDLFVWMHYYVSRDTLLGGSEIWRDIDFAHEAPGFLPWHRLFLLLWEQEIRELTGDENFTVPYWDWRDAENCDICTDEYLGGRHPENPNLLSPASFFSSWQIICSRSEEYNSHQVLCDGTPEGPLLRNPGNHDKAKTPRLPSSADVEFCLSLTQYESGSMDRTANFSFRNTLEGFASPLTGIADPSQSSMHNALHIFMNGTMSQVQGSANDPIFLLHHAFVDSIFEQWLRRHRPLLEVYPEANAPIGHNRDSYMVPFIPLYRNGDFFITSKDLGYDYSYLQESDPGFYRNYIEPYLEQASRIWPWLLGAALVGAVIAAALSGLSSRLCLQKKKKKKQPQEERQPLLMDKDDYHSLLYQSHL
Method in brief: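 Lysate of B16F1 cells in RIPA buffer, spun 13,000 rpm for 30 min at 4 °C, supernatant protein quantified by BCA. IC₅₀; mean (SD) of three independent experiments.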

[4] = system: B16-F1; test: Antimelanogenic activity in mouse B16-F1 cells assessed as reduction in alpha-MSH-stimulated melanin production preincubated for 72 hrs followed by alpha-MSH-stimulation and measured after 2 hrs; type: functional, cell-based
Method in brief: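 B16F1 cells seeded at 1 × 10⁵ cells/well, exposed to compound at indicated concentrations (up to 150 μM) together with 200 nM α-MSH for 72 h. Cells washed twice in PBS, dissolved in 1 N NaOH with 10% DMSO at 80 °C for 2 h, lysate absorbance read at 405 nm. IC₅₀ for melanin production; mean (SD) of three independent experiments.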

[5] = Antioxidant activity assessed as DPPH free radical scavenging activity after 10 mins; type: functional
[6] = Metal chelating activity of the compound assessed as Cu2+-compound complex formation at 50 uM after 10 mins by UV-Vis spectrophotometric analysis
Method in brief: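 Copper chelation by UV–vis spectra (220–400 nm). 50 μL of 50 μM compound in ethanol mixed with 0.95 mL aqueous 10 μM CuSO₄, or water as control, incubated at 25 °C for 10 min before spectra recorded.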

[7] = Drug uptake in mouse B16-F1 cells; type: ADME, cell-based

SMILES	IC50 [1]	IC50 [3]	IC50 [4]	EC50 [5]	Activity [6]	Drug uptake [7]	Activity [2]
COc1ccc(/C=C/C(=O)NCCCCNC(=O)/C=C/c2ccc(OC)c(O)c2)cc1O	80.2 µM	> 150 µM	> 150 µM	4200 µM	–	–	Non-Toxic
O=C(/C=C/c1ccc(O)cc1)NCCNC(=O)/C=C/c1ccc(O)cc1	4.6 µM	> 150 µM	> 150 µM	> 5000 µM	–	–	Non-Toxic
O=C1O[C@H]([C@@H](O)CO)C(O)=C1O [ASCORBIC ACID]	–	–	–	180 µM	–	–	–
COc1cc(/C=C/C(=O)NCCCCNC(=O)/C=C/c2ccc(O)c(OC)c2)ccc1O [TERRESTRIBISAMIDE]	108 µM	88.4 µM	> 150 µM	830 µM	Active	–	Non-Toxic
O=C(/C=C/c1cccc(O)c1)NCCCCNC(=O)/C=C/c1cccc(O)c1	> 150 µM	> 150 µM	> 150 µM	> 5000 µM	–	Active	Non-Toxic
COc1cc(/C=C/C(=O)NCCNC(=O)/C=C/c2ccc(O)c(OC)c2)ccc1O	> 150 µM	> 150 µM	> 150 µM	90 µM	–	–	Non-Toxic

Second part, led by results:

IC50 [1]	IC50 [3]	IC50 [4]	EC50 [5]	Activity [6]	Drug uptake [7]	SMILES	Activity [2]
98.3 µM	65.2 µM	123 µM	150 µM	Active	Active	COc1cc(/C=C/C(=O)NCCCNC(=O)/C=C/c2ccc(O)c(OC)c2)ccc1O	Non-Toxic
6.5 µM	> 150 µM	> 150 µM	> 5000 µM	–	Active	O=C(/C=C/c1ccc(O)cc1)NCCCCNC(=O)/C=C/c1ccc(O)cc1	Non-Toxic
55.3 µM	46.7 µM	111 µM	2310 µM	Active	Active	COc1ccc(/C=C/C(=O)NCCCNC(=O)/C=C/c2ccc(OC)c(O)c2)cc1O	Non-Toxic
3.4 µM	4.6 µM	45.6 µM	> 5000 µM	Active	–	O=C(/C=C/c1ccc(O)cc1)NCCCNC(=O)/C=C/c1ccc(O)cc1	Non-Toxic
55.2 µM	40.2 µM	95.3 µM	> 5000 µM	Active	–	O=C(/C=C/c1cccc(O)c1)NCCCNC(=O)/C=C/c1cccc(O)c1	Non-Toxic
84.2 µM	> 150 µM	> 150 µM	2210 µM	–	–	COc1ccc(/C=C/C(=O)NCCNC(=O)/C=C/c2ccc(OC)c(O)c2)cc1O	Non-Toxic
95.3 µM	> 150 µM	> 150 µM	> 5000 µM	–	–	O=C(/C=C/c1cccc(O)c1)NCCNC(=O)/C=C/c1cccc(O)c1	Non-Toxic
–	–	148 µM	1700 µM	–	–	OC[C@H]1O[C@@H](Oc2ccc(O)cc2)[C@H](O)[C@@H](O)[C@@H]1O [ARBUTIN]	–
